Experimental data from different studies.
Protocols differ between the studies behind these lines.

| Compound | organism | assay | system | setting | measurement | result |
| --- | --- | --- | --- | --- | --- | --- |
| CCOC(=O)c1cnc2c([N+](=O)[O-])cc(C(F)(F)F)cc2c1NCCCn1ccnc1 | Trypanosoma brucei | parasite growth, resazurin |  | 72 h | EC50 | 8000 nM |
| O=[N+]([O-])c1ccc(Nc2ncnc3ccc(-c4cccc(N5CCOCC5)c4)cc23)cc1C(F)(F)F | Trypanosoma brucei | parasite growth, SYBR Green | GAMBIENSE |  | GI50 | 13 nM |
| O=c1[nH]c(CCl)nc2scc(-c3cccc(F)c3)c12 | Trypanosoma brucei | parasite growth, ATP luminescence |  | 24 h | EC50 | 1300 nM |
| C[C@@H]1[C@H](O)[C@@H](C)/C=C/C=C/C=C/C=C/C=C/C=C/C=C/[C@H](O[C@@H]2O[C@H](C)[C@@H](O)[C@H](N)[C@@H]2O)C[C@@H]2O[C@](O)(C[C@@H](O)C[C@@H](O)[C@H](O)CC[C@@H](O)C[C@@H](O)CC(=O)O[C@H]1C)C[C@H](O)[C@H]2C(=O)O | Candida albicans | microbial growth, broth dilution | SP3902 | 48 h | MIC | < 0.25 µM |
| CCOC(=O)c1cnc2c([N+](=O)[O-])cc(C(F)(F)F)cc2c1NC1CC1 | Trypanosoma brucei | parasite growth, resazurin |  | 72 h | EC50 | > 10000 nM |
| c1cc(-c2ccc3ncnc(Nc4ncco4)c3c2)nc(N2CCOCC2)c1 | Trypanosoma brucei | parasite growth, SYBR Green |  | 48 h | GI50 | 190 nM |
| CC(=O)N1CCN(c2ccc(OCC3COC(Cn4ccnc4)(c4ccc(Cl)cc4Cl)O3)cc2)CC1 (stereo not drawn) | Candida albicans | microbial growth, broth dilution | SP3903 | 48 h | MIC | 2 µM |
| c1cc(-c2ccc3ncnc(NC4CCOCC4)c3c2)cc(N2CCOCC2)c1 | Trypanosoma brucei | parasite growth, SYBR Green |  | 48 h | GI50 | 3000 nM |
| Cc1c2c(nn1C)CSCc1cc(n(C)n1)CSc1cc(c3ccccc3c1)OCCCc1c(C(=O)O)n(C)c3c-2c(Cl)ccc13 | Enterococcus faecium | microbial growth, broth dilution |  | clinical isolate | MIC90 | 25 µM |
| C/C(=N\C(=N)/N=C(\C)c1c(O)c2ccccc2oc1=O)c1c(O)c2ccccc2oc1=O | Penicillium verrucosum | microbial growth, broth dilution |  | 48 h | MIC | 125 µg/mL |
| c1cc(-c2ccc3ncnc(Nc4ncco4)c3c2)nc(N2C[C@H]3C[C@@H]2CO3)n1 | Trypanosoma brucei | parasite growth, SYBR Green |  | 48 h | GI50 | 4700 nM |
| C/C(=N\CCNCCNCC/N=C(\C)c1c(O)c2ccccc2oc1=O)c1c(O)c2ccccc2oc1=O | Penicillium verrucosum | microbial growth, broth dilution |  | 48 h | MIC | 31.2 µg/mL |
| COc1c(N2C[C@@H]3CCCN[C@@H]3C2)c(F)cc2c(=O)c(C(=O)O)cn(C3CC3)c12 | Enterococcus faecium | microbial growth |  | clinical isolate | MIC90 | 64 µg/mL |
| Cn1cc(Nc2ncnc3ccc(-c4cccc(N5CCOCC5)c4)cc23)cn1 | Trypanosoma brucei | parasite growth, SYBR Green |  | 48 h | GI50 | 250 nM |
| CCS(=O)(=O)Oc1ccc(C=NNC(=O)CSc2nc3ccc(Cl)cc3c(=O)n2-c2ccccc2)cc1OC | Candida albicans | microbial growth, well diffusion |  | 20 µg/mL | inhibition zone | 2 mm |
| CC(=O)N1CCN(c2ccc(OCC3COC(Cn4ccnc4)(c4ccc(Cl)cc4Cl)O3)cc2)CC1 (stereo not drawn) | Penicillium verrucosum | microbial growth, broth dilution |  | 48 h | MIC | 3.9 µg/mL |
| O=c1[nH]c(CCl)nc2scc(-c3ccccc3)c12 | Trypanosoma brucei | parasite growth, ATP luminescence |  | 48 h | EC50 | 1400 nM |
| CN1CCN(c2cccc(-c3ccc4ncnc(Nc5ncco5)c4c3)c2)CC1 | Trypanosoma brucei | parasite growth, SYBR Green |  | 48 h | GI50 | 1700 nM |
| CC[C@H]1OC(=O)[C@H](C)[C@@H](O[C@H]2C[C@@](C)(OC)[C@@H](O)[C@H](C)O2)[C@H](C)[C@@H](O[C@@H]2O[C@H](C)C[C@H](N(C)C)[C@H]2O)[C@](C)(O)C[C@@H](C)/C(=N\OCOCCOC)[C@H](C)[C@@H](O)[C@]1(C)O | Enterococcus faecium | microbial growth |  | clinical isolate | MIC90 | > 128 µg/mL |
| c1cc(-c2ccc3ncnc(Nc4ncco4)c3c2)cc(N2C[C@H]3C[C@@H]2CO3)c1 | Trypanosoma brucei | parasite growth, SYBR Green |  | 48 h | GI50 | 2100 nM |
| C/C(=N\N=C(/C)c1c(O)c2ccccc2oc1=O)c1c(O)c2ccccc2oc1=O | Penicillium verrucosum | microbial growth, broth dilution |  | 48 h | MIC | 62.5 µg/mL |
| OC(Cn1cncn1)(Cn1cncn1)c1ccc(F)cc1F | Candida albicans | microbial growth, broth dilution | SP3876 | 48 h | MIC | 16 µM |
| FC(F)(F)c1cc(Nc2ncnc3ccc(-c4cccc(N5CCOCC5)c4)cc23)ccc1Cl | Trypanosoma brucei | parasite growth, SYBR Green | GAMBIENSE |  | GI50 | 250 nM |
| O=c1[nH]c(CCl)nc2scc(-c3ccccc3F)c12 | Trypanosoma brucei | parasite growth, ATP luminescence |  | 24 h | EC50 | 1000 nM |
| C/C(=N\NC(=O)/N=C(\C)c1c(O)c2ccccc2oc1=O)c1c(O)c2ccccc2oc1=O | Penicillium verrucosum | microbial growth, broth dilution |  | 48 h | MIC | 62.5 µg/mL |
| CC1(C)S[C@@H]2[C@H](NC(=O)[C@H](N)c3ccccc3)C(=O)N2[C@H]1C(=O)O | Enterococcus faecium | microbial growth |  | clinical isolate | MIC90 | > 128 µg/mL |
| O=c1[nH]c(CCl)nc2scc(-c3ccc(F)cc3)c12 | Trypanosoma brucei | parasite growth, ATP luminescence |  | 24 h | EC50 | 1300 nM |
